ChEMBL document CHEMBL4406834, “Phenylthiazoles with nitrogenous side chain: An approach to overcome molecular obesity” (Eur J Med Chem, 2019)
Values after ≈ are worked out from the molar mass of the structure shown. Active and inactive are the calls of the source. No cut-off for these calls is given here.

Tests used:
Acinetobacter baumannii [1] = assay: Antibacterial activity against Acinetobacter baumannii ATCC 19606; format: functional; details: ATCC 19606 = CIP 70.34 = JCM 6841
Staphylococcus aureus [2] = assay: Bactericidal activity against methicillin-resistant Staphylococcus aureus USA400 assessed as reduction in bacterial burden at 5 times MIC after 4 hrs by time kill assay; format: functional, organism-based
Streptococcus pneumoniae [3] = assay: Bactericidal activity against methicillin-resistant Streptococcus pneumoniae ATCC 700677 incubated for 18 to 20 hrs followed by replating on tryptic soy agar plate and further incubated for 18 to 24 hrs by CLSI-based broth microdilution assay; format: functional
Outline: (§1)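 MBC: after the broth microdilution MIC (CAMHB, ~5 × 10^5 CFU/mL, 37 °C, 18-20 h), 4 µL from wells without growth plated onto tryptic soy agar. Plates incubated 37 °C for 18-20 h. MBC is the lowest concentration giving 99.9% reduction in growth.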

Streptococcus pneumoniae [4] = assay: Bactericidal activity against cephalosporin-resistant Streptococcus pneumoniae ATCC 51916 incubated for 18 to 20 hrs followed by replating on tryptic soy agar plate and further incubated for 18 to 24 hrs by CLSI-based broth microdilution assay; format: functional; outline: as §1
Listeria monocytogenes = assay: Bactericidal activity against Listeria monocytogenes ATCC 19111 incubated for 18 to 20 hrs followed by replating on tryptic soy agar plate and further incubated for 18 to 24 hrs by CLSI-based broth microdilution assay; format: functional
Enterococcus faecium [5] = assay: Bactericidal activity against vancomycin-resistant Enterococcus faecium ATCC 700221 incubated for 18 to 20 hrs followed by replating on tryptic soy agar plate and further incubated for 18 to 24 hrs by CLSI-based broth microdilution assay; format: functional; outline: as §1
Enterococcus faecalis = assay: Bactericidal activity against vancomycin-resistant Enterococcus faecalis ATCC 51299 incubated for 18 to 20 hrs followed by replating on tryptic soy agar plate and further incubated for 18 to 24 hrs by CLSI-based broth microdilution assay; format: functional; outline: as §1
[6] = system: Staphylococcus epidermidis; assay: Bactericidal activity against methicillin-resistant Staphylococcus epidermidis NRS101 incubated for 18 to 20 hrs followed by replating on tryptic soy agar plate and further incubated for 18 to 24 hrs by CLSI-based broth microdilution assay; format: functional
Streptococcus pneumoniae [7] = assay: Antibacterial activity against cephalosporin-resistant Streptococcus pneumoniae ATCC 51916 after 18 to 20 hrs by CLSI-based broth microdilution assay; format: functional
Outline: (§2)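 Broth microdilution per CLSI. Strains grown aerobically overnight on tryptone soy agar at 37 °C, adjusted to 0.5 McFarland, then diluted in cation-adjusted Mueller-Hinton broth to about 5 × 10^5 CFU/mL. Compounds (10 mg/mL DMSO stocks) serially diluted. Incubated aerobically at 37 °C for 18-20 h. MIC is the lowest concentration with no visible growth.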

Enterococcus faecium [8] = assay: Antibacterial activity against vancomycin-resistant Enterococcus faecium ATCC 700221 after 18 to 20 hrs by CLSI-based broth microdilution assay; format: functional; outline: as §2
[9] = system: Staphylococcus epidermidis; assay: Antibacterial activity against methicillin-resistant Staphylococcus epidermidis NRS101 after 18 to 20 hrs by CLSI-based broth microdilution assay; format: functional; outline: as §2
Staphylococcus aureus [10] = assay: Bactericidal activity against vancomycin-resistant Staphylococcus aureus 12 incubated for 18 to 20 hrs followed by replating on tryptic soy agar plate and further incubated for 18 to 24 hrs by CLSI-based broth microdilution assay; format: functional; outline: as §1
Staphylococcus aureus [11] = assay: Bactericidal activity against vancomycin-resistant Staphylococcus aureus 10 incubated for 18 to 20 hrs followed by replating on tryptic soy agar plate and further incubated for 18 to 24 hrs by CLSI-based broth microdilution assay; format: functional; outline: as §1
Staphylococcus aureus [12] = assay: Bactericidal activity against methicilline-resistant Staphylococcus aureus NRS385 USA500 incubated for 18 to 20 hrs followed by replating on tryptic soy agar plate and further incubated for 18 to 24 hrs by CLSI-based broth microdilution assay; format: functional; outline: as §1
Staphylococcus aureus [13] = assay: Bactericidal activity against methicilline-resistant Staphylococcus aureus NRS384 USA300 incubated for 18 to 20 hrs followed by replating on tryptic soy agar plate and further incubated for 18 to 24 hrs by CLSI-based broth microdilution assay; format: functional; outline: as §1
Staphylococcus aureus [14] = assay: Bactericidal activity against methicilline-resistant Staphylococcus aureus NRS-119 incubated for 18 to 20 hrs followed by replating on tryptic soy agar plate and further incubated for 18 to 24 hrs by CLSI-based broth microdilution assay; format: functional; outline: as §1
Staphylococcus aureus [15] = assay: Bactericidal activity against methicilline-sensitive Staphylococcus aureus ATCC 6538 incubated for 18 to 20 hrs followed by replating on tryptic soy agar plate and further incubated for 18 to 24 hrs by CLSI-based broth microdilution assay; format: functional; outline: as §1
Staphylococcus aureus [16] = assay: Antibacterial activity against vancomycin-resistant Staphylococcus aureus 12 after 18 to 20 hrs by CLSI-based broth microdilution assay; format: functional; outline: as §2
Staphylococcus aureus [17] = assay: Antibacterial activity against vancomycin-resistant Staphylococcus aureus 10 after 18 to 20 hrs by CLSI-based broth microdilution assay; format: functional; outline: as §2
Staphylococcus aureus [18] = assay: Antibacterial activity against methicilline-resistant Staphylococcus aureus NRS385 USA500 after 18 to 20 hrs by CLSI-based broth microdilution assay; format: functional; outline: as §2
Staphylococcus aureus [19] = assay: Antibacterial activity against methicilline-resistant Staphylococcus aureus NRS384 USA300 after 18 to 20 hrs by CLSI-based broth microdilution assay; format: functional; outline: as §2
Staphylococcus aureus [20] = assay: Antibacterial activity against methicilline-resistant Staphylococcus aureus NRS-119 after 18 to 20 hrs by CLSI-based broth microdilution assay; format: functional; outline: as §2
Staphylococcus aureus [21] = assay: Antibacterial activity against methicilline-sensitive Staphylococcus aureus ATCC 6538 after 18 to 20 hrs by CLSI-based broth microdilution assay; format: functional; outline: as §2
Staphylococcus aureus [22] = assay: Antibacterial activity against methicilline-sensitive Staphylococcus aureus NRS-107 after 18 to 20 hrs by CLSI-based broth microdilution assay; format: functional; outline: as §2
Staphylococcus aureus [23] = assay: Antibacterial activity against Staphylococcus aureus ATCC BAA42 after 18 to 20 hrs by CLSI-based broth microdilution assay; format: functional; outline: as §2
[24] = Aqueous solubility of the compound in phosphate buffered saline assessed as concentration that produces no precipitate measured as OD at 540 nm; format: physicochemical
Staphylococcus aureus [25] = assay: Antibacterial activity against methicillin-resistant Staphylococcus aureus NRS384 USA300 after 18 to 20 hrs by broth microdilution assay; format: functional; outline: as §2
Escherichia coli [26] = assay: Antibacterial activity against Escherichia coli BW25113; format: functional
Escherichia coli [27] = assay: Antibacterial activity against TolC-deficient Escherichia coli JW55031; format: functional
Klebsiella pneumoniae = assay: Antibacterial activity against Klebsiella pneumoniae BAA-1706; format: functional
Pseudomonas aeruginosa [28] = assay: Antibacterial activity against Pseudomonas aeruginosa ATCC 27853; format: functional
Pseudomonas aeruginosa [29] = assay: Antibacterial activity against Pseudomonas aeruginosa ATCC 15442; format: functional
Acinetobacter baumannii [30] = assay: Bactericidal activity against Acinetobacter baumannii ATCC 19606; format: functional; details: ATCC 19606 = CIP 70.34 = JCM 6841
Escherichia coli [31] = assay: Bactericidal activity against TolC-deficient Escherichia coli JW55031; format: functional
Escherichia coli [32] = assay: Bactericidal activity against Escherichia coli ATCC 25922; format: functional
Pseudomonas aeruginosa [33] = assay: Bactericidal activity against Pseudomonas aeruginosa ATCC 27853; format: functional
[34] = Safety index, ratio of non-toxic concentration for human Caco2 cells to MIC for methicillin-resistant Staphylococcus aureus NRS384 USA300; format: toxicity
Outline: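 Caco-2 cells exposed to compound in triplicate at 32, 64 and 128 µg/mL for 2 h, then MTS reagent for 4 h, absorbance at OD490. Viability expressed as percent of DMSO control. Highest non-toxic concentration divided by the broth microdilution MIC against MRSA USA300.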

Compound | MIC (Acinetobacter baumannii [1]) [µg/mL] | inhibition (Staphylococcus aureus [2]) | MBC (Streptococcus pneumoniae [3]) [µg/mL] | MBC (Streptococcus pneumoniae [4]) [µg/mL] | MBC (Listeria monocytogenes) [µg/mL] | MBC (Enterococcus faecium [5]) [µg/mL] | MBC (Enterococcus faecalis) [µg/mL] | MBC [6] [µg/mL] | MIC (Streptococcus pneumoniae [7]) [µg/mL] | MIC (Enterococcus faecium [8]) [µg/mL] | MIC [9] [µg/mL] | MBC (Staphylococcus aureus [10]) [µg/mL] | MBC (Staphylococcus aureus [11]) [µg/mL] | MBC (Staphylococcus aureus [12]) [µg/mL] | MBC (Staphylococcus aureus [13]) [µg/mL] | MBC (Staphylococcus aureus [14]) [µg/mL] | MBC (Staphylococcus aureus [15]) [µg/mL] | MIC (Staphylococcus aureus [16]) [µg/mL] | MIC (Staphylococcus aureus [17]) [µg/mL] | MIC (Staphylococcus aureus [18]) [µg/mL] | other results
C/C(=N\NC(=N)N)c1sc(-c2ccc(N3CCCC(C)C3)cc2)nc1C (centres undefined) | 32 (≈ 86.4 µM) | Active | 32 (≈ 86.4 µM) | 16 (≈ 43.2 µM) | 8 (≈ 21.6 µM) | 32 (≈ 86.4 µM) | 32 (≈ 86.4 µM) | 8 (≈ 21.6 µM) | 8 (≈ 21.6 µM) | 4 (≈ 10.8 µM) | 4 (≈ 10.8 µM) | 8 (≈ 21.6 µM) | 16 (≈ 43.2 µM) | 16 (≈ 43.2 µM) | 16 (≈ 43.2 µM) | 16 (≈ 43.2 µM) | 16 (≈ 43.2 µM) | 8 (≈ 21.6 µM) | 8 (≈ 21.6 µM) | 8 (≈ 21.6 µM) | MIC (Staphylococcus aureus [19]): 4 µg/mL (≈ 10.8 µM); MIC (Staphylococcus aureus [20]): 8 µg/mL (≈ 21.6 µM); MIC (Staphylococcus aureus [21]): 8 µg/mL (≈ 21.6 µM); MIC (Staphylococcus aureus [22]): 8 µg/mL (≈ 21.6 µM); MIC (Staphylococcus aureus [23]): 8 µg/mL (≈ 21.6 µM); solubility kinetic [24]: 435 µM (≈ 161 µg/mL); MIC (Staphylococcus aureus [25]): 4 µg/mL (≈ 10.8 µM); MIC (Escherichia coli [26]): 32 µg/mL (≈ 86.4 µM); MIC (Escherichia coli [27]): 8 µg/mL (≈ 21.6 µM); MIC (Klebsiella pneumoniae): 16 µg/mL (≈ 43.2 µM); MIC (Pseudomonas aeruginosa [28]): > 64 µg/mL; MIC (Pseudomonas aeruginosa [29]): > 64 µg/mL; MBC (Acinetobacter baumannii [30]): 32 µg/mL (≈ 86.4 µM); MBC (Escherichia coli [31]): 16 µg/mL (≈ 43.2 µM); MBC (Escherichia coli [32]): 32 µg/mL (≈ 86.4 µM); MBC (Pseudomonas aeruginosa [33]): > 64 µg/mL; selectivity ratio [34]: 8
C/C(=N\NC(=N)N)c1sc(-c2ccc(N3CCCCC3)cc2)nc1C | 32 (≈ 89.8 µM) | Active | 16 (≈ 44.9 µM) | 16 (≈ 44.9 µM) | 16 (≈ 44.9 µM) | 32 (≈ 89.8 µM) | 64 (≈ 180 µM) | 8 (≈ 22.4 µM) | 8 (≈ 22.4 µM) | 8 (≈ 22.4 µM) | 8 (≈ 22.4 µM) | 16 (≈ 44.9 µM) | 16 (≈ 44.9 µM) | 32 (≈ 89.8 µM) | 16 (≈ 44.9 µM) | 16 (≈ 44.9 µM) | 8 (≈ 22.4 µM) | 4 (≈ 11.2 µM) | 4 (≈ 11.2 µM) | 8 (≈ 22.4 µM) | MIC (Staphylococcus aureus [19]): 4 µg/mL (≈ 11.2 µM); MIC (Staphylococcus aureus [20]): 4 µg/mL (≈ 11.2 µM); MIC (Staphylococcus aureus [21]): 4 µg/mL (≈ 11.2 µM); MIC (Staphylococcus aureus [22]): 4 µg/mL (≈ 11.2 µM); MIC (Staphylococcus aureus [23]): 4 µg/mL (≈ 11.2 µM); solubility kinetic [24]: 480 µM (≈ 171 µg/mL); MIC (Staphylococcus aureus [25]): 4 µg/mL (≈ 11.2 µM); MIC (Escherichia coli [26]): 32 µg/mL (≈ 89.8 µM); MIC (Escherichia coli [27]): 32 µg/mL (≈ 89.8 µM); MIC (Klebsiella pneumoniae): 64 µg/mL (≈ 180 µM); MIC (Pseudomonas aeruginosa [28]): > 64 µg/mL; MIC (Pseudomonas aeruginosa [29]): > 64 µg/mL; MBC (Acinetobacter baumannii [30]): 64 µg/mL (≈ 180 µM); MBC (Escherichia coli [31]): 32 µg/mL (≈ 89.8 µM); MBC (Escherichia coli [32]): 64 µg/mL (≈ 180 µM); MBC (Pseudomonas aeruginosa [33]): > 64 µg/mL; selectivity ratio [34]: 16
